Measured values reported in ChEMBL document CHEMBL4665669, “Novel tertiary sulfonamide derivatives containing benzimidazole moiety as potent anti-gastric cancer agents: Design, synthesis and SAR studies” (Eur J Med Chem, 2019).

Key:
[1] = tested on: MCF7; assay: Anticancer activity against human MCF7 cells assessed as inhibition of cell proliferation after 48 hrs by MTT assay; type: functional, cell-based; details: MCF7, 48 h
In short: (§1)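 MTT assay with 48 h compound exposure. MTT solution was then added and incubated 4 h at 37 °C, the supernatant discarded and formazan dissolved in DMSO, with absorbance read at 490 nm. IC50 values were calculated from three independent experiments, reported as mean SD.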

[2] = tested on: PC-3; assay: Anticancer activity against human PC-3 cells assessed as inhibition of cell proliferation after 48 hrs by MTT assay; type: functional, cell-based; details: PC-3, 48 h; in short: as §1
[3] = tested on: MGC-803; assay: Anticancer activity against human MGC-803 cells assessed as inhibition of cell proliferation after 48 hrs by MTT assay; type: functional, cell-based; details: MGC-803, 48 h; in short: as §1
[4] = Inhibition of HIF in human LN229 cells transfected with HRE-luc/LacZ by dual luciferase reporter gene assay; type: cell-based; details: LN-229
[5] = target: Carbonic anhydrase 9 (Homo sapiens, UniProt Q16790); assay: Inhibition of recombinant human CA9 preincubated for 15 mins by phenol red dye based stopped flow CO2 hydration assay
[6] = tested on: GES1; assay: Cytotoxicity against human GES1 cells assessed as inhibition of cell proliferation after 48 hrs by MTT assay; type: cell-based; details: GES1, 48 h
In short: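 Normal gastric epithelial GES-1 cells were exposed to compound for 48 h. MTT was then added for 4 h at 37 °C. Formazan was dissolved in DMSO after the supernatant was removed, and absorbance was read at 490 nm. IC50 was computed from three independent experiments, given as mean SD.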

[7] = tested on: SGC-7901; assay: Anticancer activity against human SGC-7901 cells assessed as inhibition of cell proliferation after 48 hrs by MTT assay; type: functional, cell-based; details: SGC-7901, 48 h; in short: as §1
[8] = tested on: HGC-27; assay: Anticancer activity against human HGC-27 cells assessed as inhibition of cell proliferation after 48 hrs by MTT assay; type: functional, cell-based; details: HGC-27, 48 h; in short: as §1

SMILES	IC50 [1] [µM]	IC50 [2] [µM]	IC50 [3] [µM]	IC50 [4] [µM]	IC50 [5] [µM]	IC50 [6] [µM]	IC50 [7] [µM]	IC50 [8] [µM]
COc1cc(N(Cc2nc3ccccc3[nH]2)C(=O)c2ccc(C)cc2)cc(OC)c1OC	49.2	42	30.5					
COc1ccc(N(Cc2nc3ccccc3[nH]2)S(=O)(=O)c2ccc(C)cc2)cc1	> 50	> 50	> 50					
COc1ccc(S(=O)(=O)N(Cc2ccc3c(c2)OC(C)(C)C=C3)c2ccccc2)cc1OC				0.59				
Cc1ccc(N(CC(C)F)S(=O)(=O)c2ccc([N+](=O)[O-])cc2)cc1 (configuration not stated)					0.0042			
COc1cc(N(Cc2nc3ccccc3[nH]2)C(=O)c2ccc(C(C)(C)C)cc2)cc(OC)c1OC	48.8	46	> 50					
COc1cc(N(Cc2nc3ccccc3[nH]2)S(=O)(=O)c2ccccc2)cc(OC)c1OC	27.3	25.5	12.4					
COc1cc(N(Cc2ccc(F)cc2)S(=O)(=O)c2ccc(C)cc2)cc(OC)c1OC	19.2	20.7	3.75					
Cc1ccc(N(Cc2nc3ccccc3[nH]2)S(=O)(=O)c2ccc(C)cc2)cc1	> 50	48.9	41.2					
COc1cc(N(Cc2ccc(Br)cc2)S(=O)(=O)c2ccc(C)cc2)cc(OC)c1OC	10.9	4.68	1.61					
COc1ccc(CN(c2cc(OC)c(OC)c(OC)c2)S(=O)(=O)c2ccc(OC)c(OC)c2)cc1	22.7	20.1	8.31					
O=c1[nH]cc(F)c(=O)[nH]1 [FLUOROURACIL]	17.1	18.4				10.2	5.54	4.28
COc1cc(N(Cc2ccc(Cl)cc2)S(=O)(=O)c2ccc(C)cc2)cc(OC)c1OC	18.6	14.6	1.72					
COc1cc(N(Cc2ccccc2)S(=O)(=O)c2ccc(C)cc2)cc(OC)c1OC	10.2	7.81	3.57					
COc1cc(N(Cc2nc3ccccc3[nH]2)C(=O)c2ccc(F)cc2)cc(OC)c1OC	45.2	21.9	23.6					
COc1ccc(CN(c2cc(OC)c(OC)c(OC)c2)S(=O)(=O)c2ccc(C)cc2)cc1	10.1	8.22	4.34					
COc1cc(N(Cc2nc3ccccc3[nH]2)C(=O)c2cccc(Cl)c2)cc(OC)c1OC	34.9	> 50	> 50					
COc1cc(N(Cc2nc3ccccc3[nH]2)C(=O)c2ccc(Br)cc2)cc(OC)c1OC	> 50	19.9	14.6					

SMILES	IC50 [1] [µM]	IC50 [2] [µM]	IC50 [3] [µM]	IC50 [4] [µM]	IC50 [5] [µM]	IC50 [6] [µM]	IC50 [7] [µM]	IC50 [8] [µM]
COc1cc(N(Cc2nc3ccccc3[nH]2)S(=O)(=O)c2ccccc2Cl)cc(OC)c1OC	38.1	34.5	19.1					
Cc1ccc(S(=O)(=O)N(Cc2nc3ccccc3[nH]2)c2ccccc2)cc1	49.7	> 50	45.2					
Cc1ccc(S(=O)(=O)N(Cc2nc3ccccc3[nH]2)c2ccc(Cl)cc2)cc1	38.3	42.2	24.8					
COc1cc(N(Cc2cccc(C)c2)S(=O)(=O)c2ccc(C)cc2)cc(OC)c1OC	14.3	8.58	4.34					
COc1ccc(N(Cc2nc3ccccc3[nH]2)S(=O)(=O)c2ccc(C)cc2)cc1OC	> 50	> 50	> 50					
COc1cc(N(Cc2nc3ccccc3[nH]2)S(=O)(=O)c2ccc(Br)cc2)cc(OC)c1OC	7.74	6.89	2.19					
COc1ccc(CN(c2cc(OC)c(OC)c(OC)c2)S(=O)(=O)c2ccccc2)cc1	> 50	> 50	> 50					
COc1ccc(CN(c2cc(OC)c(OC)c(OC)c2)S(=O)(=O)c2c(C)cc(C)cc2C)cc1	18.7	14.8	6.44					
Cc1ccc(S(=O)(=O)N(Cc2nc3ccccc3[nH]2)c2ccc(F)cc2)cc1	> 50	45	34.6					
COc1ccc(S(=O)(=O)N(Cc2nc3ccccc3[nH]2)c2cc(OC)c(OC)c(OC)c2)cc1OC	47.7	30.4	22.5					
COc1cc(N(Cc2nc3ccccc3[nH]2)S(=O)(=O)c2ccc(C(C)(C)C)cc2)cc(OC)c1OC	33.6	29.8	24.1					
COc1ccc(CN(c2cc(OC)c(OC)c(OC)c2)S(=O)(=O)c2ccc(C(C)(C)C)cc2)cc1	32.7	28.6	10.3					
COc1cc(N(Cc2nc3ccccc3[nH]2)S(=O)(=O)c2ccc(F)cc2)cc(OC)c1OC	9.38	7.99	5.68					
COc1ccc(C(=O)N(Cc2nc3ccccc3[nH]2)c2cc(OC)c(OC)c(OC)c2)cc1OC	> 50	34.9	22.4					
COc1cc(N(Cc2nc3ccccc3[nH]2)C(=O)c2ccccc2)cc(OC)c1OC	> 50	> 50	> 50					
COc1cc(N(Cc2csc3ccc(Cl)cc23)S(=O)(=O)c2ccc(C)cc2)cc(OC)c1OC	8.95	15.2	3.45					
